How the values were obtained:
[1] = Biodistribution in thyroid gland of mongrel dog assessed per organ at 1.29 x 10^-6 mol, iv measured after 2 hrs; format: ADME, organism-based, Canis lupus familiaris; details: in vivo
Procedure, shortened: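 Radioiodine-labelled tracer given at 1.29 × 10^-6 mol/dog. One dog per time point, killed at 2 or 24 h. Thyroids and other small organs were taken intact and counted. Large organs were sampled three times and averaged. Result given as % dose/organ.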

Liver [2] = assay: Biodistribution in liver of mouse assessed per organ at 8 to 11 x 10^-8 mol, iv measured after 15 mins; format: ADME, organism-based; details: in vivo, 0.25 h
Procedure, shortened: (§1)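 [131I]- or [123I]-6-iododopamine in water or saline, used within 30 min of preparation. Injected iv at 8-11 × 10^-8 mol/mouse. Mice killed by ether overdose at 5-240 min; 3-10 mice per time point. Tissue radioactivity expressed as % dose/organ ± SD.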

Mus musculus [3] = assay: Biodistribution in thyroid gland of mouse assessed per organ at 8 to 11 x 10^-8 mol, iv measured after 30 mins; format: ADME, organism-based; details: in vivo, 0.5 h
Procedure, shortened: (§2)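 Tracer labelled with either 123I or 131I, in water or saline, used within 30 min of preparation. Mice dosed iv at 8-11 × 10^-8 mol/mouse and killed by ether overdose. Organs counted as % dose/organ ± SD, n = 3-10 mice per time point.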

Kidney [4] = assay: Biodistribution in kidney of mouse assessed per organ at 8 to 11 x 10^-8 mol, iv measured after 15 mins; format: ADME, organism-based; details: in vivo, 0.25 h; procedure, shortened: as §1
Mus musculus [5] = assay: Biodistribution in thyroid gland of mouse assessed per organ at 8 to 11 x 10^-8 mol, iv measured after 120 mins; format: ADME, organism-based; details: in vivo, 2 h; procedure, shortened: as §2
Kidney [6] = assay: Biodistribution in kidney of mouse assessed per organ at 8 to 11 x 10^-8 mol, iv measured after 120 mins; format: ADME, organism-based; details: in vivo, 2 h; procedure, shortened: as §1
Liver [7] = assay: Biodistribution in liver of rat assessed per organ at 3.6 x 10^-8 mol, iv measured after 5 mins; format: ADME, organism-based; details: in vivo
Procedure, shortened: (§3)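 [131I]-labelled tracer in water or saline, injected within 30 min of preparation. Rats given 3.6 × 10^-8 mol/rat iv, killed by ether overdose at each time point. Organs excised and radioactivity counted as % dose/organ, mean ± SD of four rats.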

Liver [8] = assay: Biodistribution in liver of mongrel dog assessed per organ at 1.29 x 10^-6 mol, iv measured after 2 hrs; format: ADME, organism-based, Canis lupus familiaris; details: in vivo
Procedure, shortened: (§4)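 Radioiodinated ([123I] or [131I]) 6-iododopamine in water or saline, used within 30 min of preparation. Given iv at 1.29 × 10^-6 mol/dog; one dog per time point, killed at 2 or 24 h. Large organs counted as three samples and averaged; adrenals and thyroid taken intact and counted. Expressed as % dose/organ.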

Mus musculus [9] = assay: Biodistribution in thyroid gland of mouse assessed per organ at 8 to 11 x 10^-8 mol, iv measured after 15 mins; format: ADME, organism-based; details: in vivo, 0.25 h; procedure, shortened: as §2
Mus musculus [10] = assay: Biodistribution in thyroid gland of mouse assessed per organ at 8 to 11 x 10^-8 mol, iv measured after 240 mins; format: ADME, organism-based; details: in vivo, 4 h; procedure, shortened: as §2
Rattus norvegicus [11] = assay: Biodistribution in adrenal cortex of rat assessed per organ at 3.6 x 10^-8 mol, iv measured after 30 mins; format: ADME, organism-based; details: in vivo, 0.5 h
Procedure, shortened: (§5)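 [131I]-6-iododopamine in water or saline, used within 30 min of preparation. Injected iv at 3.6 × 10^-8 mol/rat. Rats killed by ether overdose at 5, 30 or 60 min, or at 2, 4 or 24 h. Tissue radioactivity expressed as % dose/organ, mean ± SD of four rats.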

Liver [12] = assay: Biodistribution in liver of rat assessed per organ at 3.6 x 10^-8 mol, iv measured after 24 hrs; format: ADME, organism-based; details: in vivo; procedure, shortened: as §3
Rattus norvegicus [13] = assay: Biodistribution in adrenal cortex of rat assessed per organ at 3.6 x 10^-8 mol, iv measured after 24 hrs; format: ADME, organism-based; details: in vivo; procedure, shortened: as §5
Mus musculus [14] = assay: Biodistribution in adrenal gland of mouse assessed per organ at 8 to 11 x 10^-8 mol, iv measured after 30 mins; format: ADME, organism-based; details: in vivo, 0.5 h; procedure, shortened: as §1
Mus musculus [15] = assay: Biodistribution in adrenal gland of mouse assessed per organ at 8 to 11 x 10^-8 mol, iv measured after 240 mins; format: ADME, organism-based; details: in vivo, 4 h; procedure, shortened: as §1
Rattus norvegicus [16] = assay: Biodistribution in adrenal cortex of rat assessed per organ at 3.6 x 10^-8 mol, iv measured after 4 hrs; format: ADME, organism-based; details: in vivo; procedure, shortened: as §5
Kidney [17] = assay: Biodistribution in kidney of rat assessed per organ at 3.6 x 10^-8 mol, iv measured after 4 hrs; format: ADME, organism-based; details: in vivo; procedure, shortened: as §5
Blood [18] = assay: Biodistribution in blood of rat at 3.6 x 10^-8 mol, iv measured after 24 hrs; format: ADME, organism-based; details: in vivo
Procedure, shortened: (§6)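 [131I]-6-iododopamine in water or saline, used within 30 min of preparation. Injected iv at 3.6 × 10^-8 mol/rat. Rats killed by ether overdose at 5 min to 24 h. Blood radioactivity expressed as % dose/g, mean ± SD of four rats.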

Rattus norvegicus [19] = assay: Biodistribution in thyroid gland of rat assessed per organ at 3.6 x 10^-8 mol, iv measured after 2 hrs; format: ADME, organism-based; details: in vivo; procedure, shortened: as §3
Liver [20] = assay: Biodistribution in liver of mouse assessed per organ at 8 to 11 x 10^-8 mol, iv measured after 120 mins; format: ADME, organism-based; details: in vivo, 2 h; procedure, shortened: as §1
Mus musculus [21] = assay: Biodistribution in thyroid gland of mouse assessed per organ at 8 to 11 x 10^-8 mol, iv measured after 60 mins; format: ADME, organism-based; details: in vivo, 1 h; procedure, shortened: as §2
Kidney [22] = assay: Biodistribution in kidney of rat assessed per organ at 3.6 x 10^-8 mol, iv measured after 2 hrs; format: ADME, organism-based; details: in vivo; procedure, shortened: as §5
Adrenal medulla = assay: Biodistribution in adrenal medulla of rat assessed per organ at 3.6 x 10^-8 mol, iv measured after 60 mins; format: ADME, organism-based; details: in vivo, 1 h; procedure, shortened: as §5
Kidney [23] = assay: Biodistribution in kidney of mouse assessed per organ at 8 to 11 x 10^-8 mol, iv measured after 5 mins; format: ADME, organism-based; details: in vivo; procedure, shortened: as §1
[24] = Biodistribution in kidney of mongrel dog assessed per organ at 1.29 x 10^-6 mol, iv measured after 2 hrs; format: ADME, organism-based, Canis lupus familiaris; details: in vivo; procedure, shortened: as §4
[25] = Biodistribution in kidney of mongrel dog assessed per organ at 1.29 x 10^-6 mol, iv measured after 24 hrs; format: ADME, organism-based, Canis lupus familiaris; details: in vivo; procedure, shortened: as §4
Rattus norvegicus [26] = assay: Biodistribution in thyroid gland of rat assessed per organ at 3.6 x 10^-8 mol, iv measured after 4 hrs; format: ADME, organism-based; details: in vivo; procedure, shortened: as §3
[27] = Biodistribution in adrenal medulla of mongrel dog assessed per organ at 1.29 x 10^-6 mol, iv measured after 24 hrs; format: ADME, organism-based, Canis lupus familiaris; details: in vivo; procedure, shortened: as §4
Blood [28] = assay: Biodistribution in blood of rat at 3.6 x 10^-8 mol, iv measured after 2 hrs; format: ADME, organism-based; details: in vivo; procedure, shortened: as §6
[29] = Biodistribution in adrenal cortex of mongrel dog assessed per organ at 1.29 x 10^-6 mol, iv measured after 24 hrs; format: ADME, organism-based, Canis lupus familiaris; details: in vivo; procedure, shortened: as §4
Kidney [30] = assay: Biodistribution in kidney of rat assessed per organ at 3.6 x 10^-8 mol, iv measured after 5 mins; format: ADME, organism-based; details: in vivo; procedure, shortened: as §5
Liver [31] = assay: Biodistribution in liver of mouse assessed per organ at 8 to 11 x 10^-8 mol, iv measured after 240 mins; format: ADME, organism-based; details: in vivo, 4 h; procedure, shortened: as §1
Rattus norvegicus [32] = assay: Biodistribution in adrenal cortex of rat assessed per organ at 3.6 x 10^-8 mol, iv measured after 2 hrs; format: ADME, organism-based; details: in vivo; procedure, shortened: as §5
Liver [33] = assay: Biodistribution in liver of rat assessed per organ at 3.6 x 10^-8 mol, iv measured after 60 mins; format: ADME, organism-based; details: in vivo, 1 h; procedure, shortened: as §3
Blood [34] = assay: Biodistribution in blood of rat at 3.6 x 10^-8 mol, iv measured after 60 mins; format: ADME, organism-based; details: in vivo, 1 h; procedure, shortened: as §6

Q: Which Drug uptake [1] does the source give for `Br.NCCc1cc(O)c(O)cc1[131I]` here?
A: 0.026 %ID

Q: What about the Drug uptake (Liver [2]) of the same molecule?
A: 3.64 %ID

Q: What about the Drug uptake (Mus musculus [3]) of the same molecule?
A: 0.084 %ID

Q: What about the Drug uptake (Kidney [4]) of the same molecule?
A: 3.44 %ID

Q: What about the Drug uptake (Mus musculus [5]) of the same molecule?
A: 0.176 %ID

Q: And the Drug uptake (Kidney [6])?
A: 0.78 %ID

Q: And the Drug uptake (Liver [7])?
A: 4.58 %ID

Q: What about the Drug uptake (Liver [8]) of the same molecule?
A: 2.24 %ID

Q: And the Drug uptake (Mus musculus [9])?
A: 0.067 %ID

Q: And the Drug uptake (Mus musculus [10])?
A: 0.158 %ID

Q: And the Drug uptake (Rattus norvegicus [11])?
A: 0.0062 %ID

Q: And the Drug uptake (Liver [12])?
A: 0.072 %ID

Q: What about the Drug uptake (Rattus norvegicus [13]) of the same molecule?
A: 0.000081 %ID

Q: What about the Drug uptake (Mus musculus [14]) of the same molecule?
A: 0.014 %ID

Q: What about the Drug uptake (Mus musculus [15]) of the same molecule?
A: 0.012 %ID

Q: And the Drug uptake (Rattus norvegicus [16])?
A: 0.002 %ID

Q: And the Drug uptake (Kidney [17])?
A: 0.194 %ID

Q: And the Drug uptake (Blood [18])?
A: 0.0062 %ID

Q: And the Drug uptake (Rattus norvegicus [19])?
A: 0.183 %ID

Q: What about the Drug uptake (Liver [20]) of the same molecule?
A: 0.84 %ID

Q: And the Drug uptake (Mus musculus [21])?
A: 0.066 %ID

Q: What about the Drug uptake (Kidney [22]) of the same molecule?
A: 0.168 %ID

Q: What about the Drug uptake (Adrenal medulla) of the same molecule?
A: 0.0038 %ID

Q: And the Drug uptake (Kidney [23])?
A: 8.03 %ID

Q: What about the Drug uptake [24] of the same molecule?
A: 0.77 %ID

Q: And the Drug uptake [25]?
A: 0.075 %ID

Q: And the Drug uptake (Rattus norvegicus [26])?
A: 0.251 %ID

Q: And the Drug uptake [27]?
A: 0.0021 %ID

Q: And the Drug uptake (Blood [28])?
A: 0.052 %ID

Q: And the Drug uptake [29]?
A: 0.0104 %ID

Q: What about the Drug uptake (Kidney [30]) of the same molecule?
A: 3.55 %ID

Q: What about the Drug uptake (Liver [31]) of the same molecule?
A: 0.94 %ID

Q: And the Drug uptake (Rattus norvegicus [32])?
A: 0.0028 %ID

Q: What about the Drug uptake (Liver [33]) of the same molecule?
A: 0.67 %ID

Q: And the Drug uptake (Blood [34])?
A: 0.131 %ID

Source: ChEMBL document CHEMBL3271970, “Radiopharmaceuticals. 16. Halogenated dopamine analogs. Synthesis and radiolabeling of 6-iododopamine and tissue distribution studies in animals” (J Med Chem, 1976)
